Test results published in ChEMBL document CHEMBL1128263, “N-(1-methyl-5-indolyl)-N'-(3-methyl-5-isothiazolyl)urea: a novel, high-affinity 5-HT2B receptor antagonist” (J Med Chem, 1995).

Assays:
[1] = biological target: 5-hydroxytryptamine receptor 2B (Rattus norvegicus, UniProt P30994); test: Antagonistic affinity measured as pA2 value on 5-hydroxytryptamine 2B receptor of the rat stomach fundus; type: functional, tissue-based; details: read-out: pA2 (converted)
[2] = biological target: T1, 5-hydroxytryptamine receptor 2C (Homo sapiens, UniProt P28335); test: (§1) Selectivity as the ratio of Ki value towards 5-hydroxytryptamine 2C receptor to that of pA2 value towards 5-hydroxytryptamine 2B receptor; type: functional
T1 sequence (P28335 whole entry): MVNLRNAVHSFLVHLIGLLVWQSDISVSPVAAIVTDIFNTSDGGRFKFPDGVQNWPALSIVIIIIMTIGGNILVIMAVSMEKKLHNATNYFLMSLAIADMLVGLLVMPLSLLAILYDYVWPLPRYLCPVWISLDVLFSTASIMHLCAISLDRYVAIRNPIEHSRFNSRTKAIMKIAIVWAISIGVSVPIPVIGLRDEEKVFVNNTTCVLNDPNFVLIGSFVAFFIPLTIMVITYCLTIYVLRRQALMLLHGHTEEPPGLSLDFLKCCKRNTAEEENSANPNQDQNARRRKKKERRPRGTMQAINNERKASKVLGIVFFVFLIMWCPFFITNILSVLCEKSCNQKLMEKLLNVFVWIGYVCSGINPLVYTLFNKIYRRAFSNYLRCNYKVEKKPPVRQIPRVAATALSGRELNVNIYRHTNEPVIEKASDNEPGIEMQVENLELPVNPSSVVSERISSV

[3] = biological target: 5-HT2C receptor (Homo sapiens); test: Antagonistic binding affinity measured against 5-hydroxytryptamine 2C receptor (human clone expressed in 293 cells) using [3H]mesulergine as radioligand
[4] = biological target: 5-hydroxytryptamine receptor 1E (Homo sapiens, UniProt P28566); test: The binding affinity (pKi) measured against 5-hydroxytryptamine 1E receptor (cloned human receptors in CHO cells) using […] as radioligand; type: cell-based
Method in brief: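 Radioligand binding at cloned human 5-HT1E receptors expressed in CHO cells, labelled with [3H]-5-HT.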

[5] = biological target: T2, Adrenergic receptor alpha-1 (Rattus norvegicus, UniProt P15823+P23944+P43140); test: The binding affinity (pKi) measured against Alpha-1 adrenergic receptor of rat cortex using [3H]prazosin as radioligand
T2 sequence (P15823 whole entry): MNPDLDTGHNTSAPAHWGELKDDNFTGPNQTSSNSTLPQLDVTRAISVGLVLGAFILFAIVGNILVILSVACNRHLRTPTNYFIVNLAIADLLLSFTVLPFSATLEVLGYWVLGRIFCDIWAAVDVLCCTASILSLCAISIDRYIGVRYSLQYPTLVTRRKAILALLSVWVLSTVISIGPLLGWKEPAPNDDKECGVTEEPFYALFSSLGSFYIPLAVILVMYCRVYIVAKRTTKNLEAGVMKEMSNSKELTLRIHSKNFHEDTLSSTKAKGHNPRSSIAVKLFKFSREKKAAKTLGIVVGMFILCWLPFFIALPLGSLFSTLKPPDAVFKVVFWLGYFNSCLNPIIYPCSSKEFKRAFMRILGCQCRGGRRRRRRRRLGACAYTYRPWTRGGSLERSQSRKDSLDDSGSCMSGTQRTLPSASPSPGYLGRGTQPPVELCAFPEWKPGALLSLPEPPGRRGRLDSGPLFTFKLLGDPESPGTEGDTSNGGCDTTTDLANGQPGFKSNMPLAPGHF
T2 sequence (P23944 whole entry): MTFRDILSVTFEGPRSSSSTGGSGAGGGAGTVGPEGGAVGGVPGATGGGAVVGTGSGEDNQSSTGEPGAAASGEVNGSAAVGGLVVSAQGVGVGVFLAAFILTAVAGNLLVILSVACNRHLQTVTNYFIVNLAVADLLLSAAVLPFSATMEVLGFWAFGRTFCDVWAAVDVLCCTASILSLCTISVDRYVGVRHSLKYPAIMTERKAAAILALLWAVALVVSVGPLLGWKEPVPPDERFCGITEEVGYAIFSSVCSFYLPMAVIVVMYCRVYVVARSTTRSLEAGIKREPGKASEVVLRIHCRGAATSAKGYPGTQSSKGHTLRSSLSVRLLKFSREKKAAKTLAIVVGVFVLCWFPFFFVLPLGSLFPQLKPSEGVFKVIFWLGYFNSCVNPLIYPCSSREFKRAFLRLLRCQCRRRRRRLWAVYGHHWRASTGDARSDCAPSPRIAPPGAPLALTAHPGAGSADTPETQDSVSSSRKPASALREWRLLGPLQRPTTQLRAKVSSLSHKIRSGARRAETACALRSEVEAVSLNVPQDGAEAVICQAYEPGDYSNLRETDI
T2 sequence (P43140 whole entry): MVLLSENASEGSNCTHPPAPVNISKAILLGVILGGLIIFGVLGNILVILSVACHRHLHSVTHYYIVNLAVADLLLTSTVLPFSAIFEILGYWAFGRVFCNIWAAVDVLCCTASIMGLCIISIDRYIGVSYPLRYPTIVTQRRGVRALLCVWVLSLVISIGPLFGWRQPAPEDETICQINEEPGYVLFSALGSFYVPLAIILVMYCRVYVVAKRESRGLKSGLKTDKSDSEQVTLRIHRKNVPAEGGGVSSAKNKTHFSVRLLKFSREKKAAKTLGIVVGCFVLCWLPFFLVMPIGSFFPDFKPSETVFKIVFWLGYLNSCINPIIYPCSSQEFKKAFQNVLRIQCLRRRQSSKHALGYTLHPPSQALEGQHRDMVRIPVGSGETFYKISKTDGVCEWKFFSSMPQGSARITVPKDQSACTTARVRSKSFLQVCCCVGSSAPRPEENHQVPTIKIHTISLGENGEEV

D(1A) dopamine receptor = D(1A) dopamine receptor (Homo sapiens, UniProt P21728); test: The binding affinity (pKi) measured against Dopamine receptor D1 using [3H]-SCH- 23390 as radioligand
Method in brief: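 Binding at cloned human dopamine D1 receptors expressed in LTK cells.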

D(2) dopamine receptor = D(2) dopamine receptor (Homo sapiens, UniProt P14416); test: In vitro binding affinity was measured on Dopamine receptor D2
[6] = biological target: GABA-A receptor; anion channel; test: Inhibition of [3H]muscimol binding to Gamma-aminobutyric acid A (GABA-A) receptor of rat cortex
Histamine H1 receptor = Histamine H1 receptor (Cavia porcellus, UniProt P31389); test: The binding affinity (pKi) measured against histamine H1 receptor of guinea pig cerebellum using [3H]mepyramine as radioligand; type: tissue-based
[7] = biological target: 5-hydroxytryptamine receptor 2A (Homo sapiens, UniProt P28223); test: Antagonistic binding affinity measured against 5-hydroxytryptamine 2A receptor (human clone expressed in 293 cells) using [3H]ketanserin as radioligand; type: cell-based, HEK293
[8] = biological target: T1, 5-hydroxytryptamine receptor 2C; test: Antagonistic binding affinity measured against 5-hydroxytryptamine 2C receptor (human clone expressed in 293 cells) using [3H]mesulergine as radioligand; type: cell-based, HEK293
[9] = as §1; type: functional

5-hydroxytryptamine receptor 2B, sequence (P30994 whole entry): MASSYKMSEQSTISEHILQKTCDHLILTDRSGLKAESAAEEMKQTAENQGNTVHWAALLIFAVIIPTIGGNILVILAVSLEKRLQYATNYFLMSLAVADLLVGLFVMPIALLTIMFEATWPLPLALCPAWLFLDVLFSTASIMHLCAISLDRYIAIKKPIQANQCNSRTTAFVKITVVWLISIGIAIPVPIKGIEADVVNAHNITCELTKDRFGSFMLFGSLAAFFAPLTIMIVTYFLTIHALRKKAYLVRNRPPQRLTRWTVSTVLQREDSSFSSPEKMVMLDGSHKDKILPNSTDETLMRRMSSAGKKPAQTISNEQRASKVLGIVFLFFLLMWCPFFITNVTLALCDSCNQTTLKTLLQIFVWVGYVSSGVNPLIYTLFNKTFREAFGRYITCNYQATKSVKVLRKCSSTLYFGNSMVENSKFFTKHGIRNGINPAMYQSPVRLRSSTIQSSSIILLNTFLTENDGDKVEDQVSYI
D(1A) dopamine receptor, sequence (P21728 whole entry): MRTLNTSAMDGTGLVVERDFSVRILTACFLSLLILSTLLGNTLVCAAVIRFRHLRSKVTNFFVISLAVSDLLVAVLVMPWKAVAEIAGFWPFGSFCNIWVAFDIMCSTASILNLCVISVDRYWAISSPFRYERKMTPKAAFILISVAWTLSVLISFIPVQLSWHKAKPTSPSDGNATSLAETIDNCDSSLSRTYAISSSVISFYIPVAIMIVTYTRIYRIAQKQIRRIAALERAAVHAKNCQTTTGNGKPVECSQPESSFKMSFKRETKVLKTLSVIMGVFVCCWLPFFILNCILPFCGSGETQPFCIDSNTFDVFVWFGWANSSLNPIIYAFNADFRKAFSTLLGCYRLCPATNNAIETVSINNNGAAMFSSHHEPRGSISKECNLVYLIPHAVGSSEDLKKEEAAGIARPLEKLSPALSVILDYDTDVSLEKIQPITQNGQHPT
D(2) dopamine receptor, sequence (P14416 whole entry): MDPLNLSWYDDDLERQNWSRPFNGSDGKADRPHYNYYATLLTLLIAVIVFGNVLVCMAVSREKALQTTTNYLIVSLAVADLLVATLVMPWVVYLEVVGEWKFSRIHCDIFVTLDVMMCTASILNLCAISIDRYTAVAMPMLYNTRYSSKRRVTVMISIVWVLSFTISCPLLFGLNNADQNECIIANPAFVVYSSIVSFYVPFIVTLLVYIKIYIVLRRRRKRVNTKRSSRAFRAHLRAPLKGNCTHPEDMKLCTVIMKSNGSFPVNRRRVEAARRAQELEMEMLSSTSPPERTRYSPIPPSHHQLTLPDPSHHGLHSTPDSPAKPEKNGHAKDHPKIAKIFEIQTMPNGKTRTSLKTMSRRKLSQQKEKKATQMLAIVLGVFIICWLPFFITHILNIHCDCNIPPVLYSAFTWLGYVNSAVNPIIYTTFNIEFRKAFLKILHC
5-hydroxytryptamine receptor 2A, sequence (P28223 whole entry): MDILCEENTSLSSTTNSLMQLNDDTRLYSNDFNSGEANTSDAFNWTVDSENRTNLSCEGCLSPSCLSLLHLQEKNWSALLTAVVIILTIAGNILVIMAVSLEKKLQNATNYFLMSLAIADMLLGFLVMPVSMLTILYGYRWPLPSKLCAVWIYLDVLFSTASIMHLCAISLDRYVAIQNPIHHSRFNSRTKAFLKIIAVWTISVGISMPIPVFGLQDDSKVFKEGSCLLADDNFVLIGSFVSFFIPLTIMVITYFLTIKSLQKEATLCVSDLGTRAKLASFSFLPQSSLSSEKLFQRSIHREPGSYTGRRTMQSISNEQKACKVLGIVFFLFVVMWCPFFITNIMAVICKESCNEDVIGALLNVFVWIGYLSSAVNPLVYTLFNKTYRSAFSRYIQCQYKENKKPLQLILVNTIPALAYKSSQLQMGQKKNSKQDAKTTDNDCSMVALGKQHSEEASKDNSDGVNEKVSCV
Histamine H1 receptor, sequence (P31389 whole entry): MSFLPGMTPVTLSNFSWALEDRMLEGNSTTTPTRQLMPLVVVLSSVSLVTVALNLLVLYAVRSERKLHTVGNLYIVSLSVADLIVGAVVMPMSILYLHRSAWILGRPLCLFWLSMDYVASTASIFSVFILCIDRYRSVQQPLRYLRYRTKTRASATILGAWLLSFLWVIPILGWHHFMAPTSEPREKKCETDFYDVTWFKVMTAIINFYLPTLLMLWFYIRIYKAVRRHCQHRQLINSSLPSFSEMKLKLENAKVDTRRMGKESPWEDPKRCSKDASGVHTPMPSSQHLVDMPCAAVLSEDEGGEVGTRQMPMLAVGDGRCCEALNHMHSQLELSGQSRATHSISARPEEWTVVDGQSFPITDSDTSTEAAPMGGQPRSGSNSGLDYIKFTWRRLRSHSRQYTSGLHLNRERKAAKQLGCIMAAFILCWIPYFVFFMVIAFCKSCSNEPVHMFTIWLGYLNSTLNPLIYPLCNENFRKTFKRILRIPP
5-hydroxytryptamine receptor 1E, sequence (P28566 whole entry): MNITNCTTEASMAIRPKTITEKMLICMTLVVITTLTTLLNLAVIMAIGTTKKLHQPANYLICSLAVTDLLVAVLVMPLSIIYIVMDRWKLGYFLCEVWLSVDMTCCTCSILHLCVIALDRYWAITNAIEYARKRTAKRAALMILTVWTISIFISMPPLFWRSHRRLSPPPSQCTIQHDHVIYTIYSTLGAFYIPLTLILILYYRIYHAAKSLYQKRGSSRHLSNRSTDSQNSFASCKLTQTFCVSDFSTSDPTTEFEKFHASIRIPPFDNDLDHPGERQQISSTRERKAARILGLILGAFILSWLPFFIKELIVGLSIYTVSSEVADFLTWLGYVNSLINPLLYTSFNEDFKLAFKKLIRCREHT

| Structure (SMILES) | Kb [1] [nM] | Ki [2] [nM] | Ki [3] [nM] | other results |
| --- | --- | --- | --- | --- |
| Cc1cc(NC(=O)Nc2ccc3c(ccn3C)c2)on1 | 69.2 | 347 | > 6310 | – |
| Cc1cc(NC(=O)Nc2ccc3c(ccn3C)c2)sn1 | 11.2 | – | – | Ki [4]: > 100000 nM; Log Ki [5]: > -5.5; Ki (D(1A) dopamine receptor): > 10000 nM; Ki (D(2) dopamine receptor): > 31600 nM; Log Ki [6]: > -5; Ki (Histamine H1 receptor): > 10000 nM |
| Cn1ccc2cc(NC(=O)Nc3cccnc3)ccc21 | 38.9 | 110 | – | – |

Continued, in another order:

| Kb [1] [nM] | Ki [2] [nM] | Ki [3] [nM] | Structure (SMILES) | other results |
| --- | --- | --- | --- | --- |
| 46.8 | 89.1 | > 6310 | Cc1cc(NC(=O)Nc2ccc3sccc3c2)on1 | – |
| 15.1 | – | – | Cc1cc(NC(=O)Nc2ccc3sccc3c2)sn1 | Ki [7]: 6310 nM; Ki [8]: 417 nM; Selectivity [9]: 27 |
